The values below come from ChEMBL document CHEMBL5032512, “A Photohormone for Light-Dependent Control of PPARα in Live Cells” (J Med Chem, 2021).

The source made the active and inactive calls. Where only a bound is given, the exact number is not on record here.

Data set [1] deals with T1, Peroxisome proliferator-activated receptor delta (Homo sapiens, UniProt Q03181).
T1 sequence (Q03181 whole entry): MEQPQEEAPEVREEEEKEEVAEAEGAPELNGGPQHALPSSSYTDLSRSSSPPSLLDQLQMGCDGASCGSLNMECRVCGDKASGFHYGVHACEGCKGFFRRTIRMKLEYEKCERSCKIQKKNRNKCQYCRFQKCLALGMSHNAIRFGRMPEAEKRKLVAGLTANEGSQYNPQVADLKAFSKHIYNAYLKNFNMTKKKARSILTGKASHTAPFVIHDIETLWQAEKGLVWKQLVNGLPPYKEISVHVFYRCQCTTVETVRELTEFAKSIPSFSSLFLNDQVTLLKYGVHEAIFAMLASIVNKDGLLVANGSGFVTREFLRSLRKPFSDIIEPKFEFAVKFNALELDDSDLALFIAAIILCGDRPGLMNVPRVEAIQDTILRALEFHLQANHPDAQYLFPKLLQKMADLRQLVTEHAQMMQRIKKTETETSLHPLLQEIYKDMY
Put plainly: Agonist activity at Gal4-fused human PPARdelta LBD transfected in HEK293T cells assessed as transcriptional activation incubated for 14 to 16 hrs by dual-Glo luciferase assay. Type of data set: cell-based. The method in brief: (§1)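 HEK293T cells transiently transfected with pFR-Luc, pRL-SV40 and Gal4 fusion of human PPAR hinge region plus LBD. Compound added 5 h later in Opti-MEM with 0.1% DMSO, then left overnight (14−16 h). Dual-Glo firefly/Renilla luciferase read, giving RLU. Fold activation is taken against the DMSO control. Max relative activation is set against 1 μM GW7647 (α) or L165,041 (δ). EC50 from a four-parameter fit. Duplicates, ≥3 independent runs.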

In data set [2] the target is T2, Peroxisome proliferator-activated receptor alpha (Homo sapiens) (UniProt Q07869).
T2 sequence (whole entry): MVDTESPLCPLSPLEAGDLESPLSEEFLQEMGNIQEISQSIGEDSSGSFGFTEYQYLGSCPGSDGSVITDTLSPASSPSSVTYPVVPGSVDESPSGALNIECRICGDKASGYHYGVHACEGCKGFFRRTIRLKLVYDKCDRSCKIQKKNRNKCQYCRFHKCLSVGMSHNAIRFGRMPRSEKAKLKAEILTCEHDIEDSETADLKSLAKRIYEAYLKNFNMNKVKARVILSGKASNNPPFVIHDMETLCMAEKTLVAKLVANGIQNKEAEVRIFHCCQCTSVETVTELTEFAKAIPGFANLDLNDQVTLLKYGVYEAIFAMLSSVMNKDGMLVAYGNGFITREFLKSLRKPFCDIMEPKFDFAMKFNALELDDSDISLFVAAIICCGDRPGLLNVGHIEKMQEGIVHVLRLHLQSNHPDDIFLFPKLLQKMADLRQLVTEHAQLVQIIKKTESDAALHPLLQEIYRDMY
Nature of the data set: Agonist activity at Gal4-fused human PPARalpha LBD transfected in HEK293T cells assessed as maximal relative activation incubated for 14 to 16 hrs by dual-Glo luciferase assay relative to GW7647. Conditions: time 14-16 hrs. Format: cell-based. A digest of the protocol: as §1

The subject of a further data set is HEK-293T. Nature of the data set: Cytotoxicity against HEK293T cells assessed as reduction in cell viability at >= 6 uM. Format: cell-based. Conditions: human.
Data set [3] addresses T3, Peroxisome proliferator-activated receptor delta (Homo sapiens) (UniProt Q03181).
T3 sequence (whole entry): T1 sequence (Q03181 whole entry)
Put plainly: Agonist activity at Gal4-fused human PPARdelta LBD transfected in HEK293T cells assessed as maximal relative activation incubated for 14 to 16 hrs by dual-Glo luciferase assay relative to L165,041. Type of data set: cell-based. Conditions: time 14-16 hrs. A digest of the protocol:
as §1

Data set [4] concerns the target T4, Peroxisome proliferator-activated receptor gamma (Homo sapiens, UniProt P37231).
T4 sequence (P37231 whole entry): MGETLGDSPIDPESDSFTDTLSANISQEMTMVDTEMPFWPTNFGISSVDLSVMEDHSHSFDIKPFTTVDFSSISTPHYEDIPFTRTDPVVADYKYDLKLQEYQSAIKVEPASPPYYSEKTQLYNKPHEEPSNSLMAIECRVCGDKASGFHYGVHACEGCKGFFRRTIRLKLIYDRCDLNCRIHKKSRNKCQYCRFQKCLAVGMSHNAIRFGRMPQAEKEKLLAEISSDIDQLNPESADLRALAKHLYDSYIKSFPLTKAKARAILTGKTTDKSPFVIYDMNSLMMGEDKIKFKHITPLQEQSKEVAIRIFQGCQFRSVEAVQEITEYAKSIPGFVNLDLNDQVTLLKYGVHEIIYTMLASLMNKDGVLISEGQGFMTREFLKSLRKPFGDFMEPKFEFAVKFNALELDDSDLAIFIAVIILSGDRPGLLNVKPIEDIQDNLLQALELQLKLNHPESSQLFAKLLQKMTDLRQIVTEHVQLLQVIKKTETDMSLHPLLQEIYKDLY
Put plainly: Agonist activity at Gal4-fused human PPARgamma LBD transfected in HEK293T cells assessed as transcriptional activation incubated for 14 to 16 hrs by dual-Glo luciferase assay. Format: cell-based.

Data set [5] concerns the target T5, Peroxisome proliferator-activated receptor alpha (Homo sapiens, UniProt Q07869).
T5 sequence (Q07869 whole entry): T2 sequence (whole entry)
Put plainly: Agonist activity at Gal4-fused human PPARalpha LBD transfected in HEK293T cells assessed as transcriptional activation incubated for 14 to 16 hrs by dual-Glo luciferase assay. Format: cell-based. The method in brief: as §1

Data set [6] addresses T2, Peroxisome proliferator-activated receptor alpha (Homo sapiens). Put plainly: Agonist activity at human Gal4-PPARalpha transfected in HEK293T cells assessed as increase in mCherry fluorescence at 10 nM measured after 8 to 24 hrs by fluorescence microscopic analysis. Type of data set: cell-based. The following applies: filed as agonist, time 8-24 hrs. The method in brief:
(§2)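 Live HEK293T cells carrying UAS-mCherry-NLS plus Gal4-PPARα-LBD were treated with compound in 0.1% DMSO. mCherry read (ex 585, em 610 nm) hourly from 8 to 24 h and at 36 h. At 8 h, isomers switched by 3 min illumination at 365 or 460 nm. cis state held by Cell DISCO. Fold intensity against DMSO. n = 3.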

The nature of data set [7]: Photostability of compound assessed as photochemical switch by measuring cis-isoform at 50 uM incubated for 8 hrs followed by irradiation with 365 nm UV light for 3 mins by HPLC analysis. Type of data set: physicochemical.
In data set [8] the target is T2, Peroxisome proliferator-activated receptor alpha (Homo sapiens). Nature of the data set: Agonist activity at human Gal4-PPARalpha transfected in HEK293T cells assessed as increase in mCherry fluorescence at 10 nM incubated for 8 hrs followed by irradiation with 460 nm UV light for 3 mins by fluorescence based analysis. Format: cell-based. The following applies: filed as agonist. A digest of the protocol: as §2

Data set [9] has the same target. Nature of the data set: Agonist activity at human Gal4-PPARalpha transfected in HEK293T cells assessed as increase in mCherry fluorescence at 300 nM incubated for 40 hrs by fluorescence microscopic analysis. Format: cell-based. The following applies: filed as agonist. The method in brief: (§3)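 HEK293T cells transfected separately with UAS-mCherry-NLS plus Gal4-PPARα-LBD, or […]-GFP plus Gal4-PPARδ-LBD. Cells pooled 5 h later and reseeded with compound in 0.1% DMSO. cis form preirradiated 3 min at 365 nm, then held with 75 ms 370 nm pulses every 15 s. Microscope images taken at 40 h. Integrated density set against 1 μM reference agonist. Duplicates, two independent runs.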

The nature of data set [10]: Microsomal stability in Sprague-Dawley rat liver microsomes assessed as half life at 10 uM measured up to 60 mins in presence of NADPH regenerating system by HPLC-UV analysis. Type of data set: ADME, Microsome. The method in brief: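 Compound at 10 μM final, preincubated 5 min at 37 °C in 0.1 M phosphate pH 7.4 with NADPH-regenerating system. Reaction started with Sprague-Dawley rat liver microsomes and stopped with cold methanol at 0, 15, 30 and 60 min. Remaining compound measured by HPLC-UV at 254/280 nm against external calibration. Controls run without NADPH and with heat-inactivated microsomes. Half-life from log-linear fit. Three independent runs.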

Data set [11] has as its target T2, Peroxisome proliferator-activated receptor alpha (Homo sapiens). Nature of the data set: Agonist activity at human Gal4-PPARalpha transfected in HEK293T cells assessed as increase in mCherry fluorescence at 10 nM incubated for 40 hrs by fluorescence microscopic analysis. Type of data set: cell-based. The following applies: filed as agonist. A digest of the protocol:
as §3

Data set [12] has as its target T3, Peroxisome proliferator-activated receptor delta (Homo sapiens). Put plainly: Agonist activity at human Gal4-PPARdelta transfected in HEK293T cells assessed as increase in eGFP fluorescence at 300 nM incubated for 40 hrs by fluorescence microscopic analysis. Format: cell-based. A digest of the protocol: as §3

For orientation: EC50 means the concentration giving half of the maximal effect. Consider `Cc1ccc(/N=N/c2ccc(OCCc3ccc(OC(C)(C)C(=O)O)cc3)cc2)cc1`, for which the results for the EC50 in data set [1], in data set [4] and in data set [5] were 1.42 µM, above 10 µM and 0.66 µM, respectively. Further, the figures for the max activation in [2] and in [3] were 24% and 33%, respectively. For the same compound, the Activity result with HEK-293T is “Non-Toxic”.
As usually defined, the half-life is the time needed for the level to fall by half in the phase considered. Regarding `Cc1cc(/N=N/c2ccccc2)ccc1OCCc1ccc(OC(C)(C)C(=O)O)cc1`, the result in [6], in [8], in data set [9] and in [11] was Active. Besides, the EC50 in [1] was found to be 0.54 µM; in [5], 0.007 µM. The max activation in [2] came out at 38%; in [3] (filed as agonist) it was 45%. For the same compound, the Stability entry in data set [7] was “Stable”. Further, the half-life at 10 µM in data set [10] is 1.72 h. Besides, the outcome in data set [12] was inactive.
